The source of these data is ChEMBL document CHEMBL1135436, “Structure-activity relationships of the melanocortin tetrapeptide Ac-His-DPhe-Arg-Trp-NH(2) at the mouse melanocortin receptors. 1. Modifications at the His position” (J Med Chem, 2002).

Each structure is given as a SMILES string. Where a SMILES comes first, the peptide text is derived from it. [ ]: non-standard residue; d: D form. Tic = O=C(O)[C@@H]1Cc2ccccc2CN1; dTic = O=C(O)[C@H]1Cc2ccccc2CN1; 2Thi = N[C@@H](Cc1cccs1)C(=O)O

One experiment has as its target Melanocortin receptor 5 (Mus musculus, UniProt P41149). The experiment can be described thus: In vitro activation of mouse recombinant Melanocortin-5 receptor. The procedure, abridged:
(§1)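 HEK-293 cells stably expressing the mouse receptor (calcium phosphate transfection, G418 1 mg/mL selection) were transfected with a CRE/β-galactosidase reporter. Lysates were read with ONPG at 37 °C (OD405), normalized to protein (OD595) and forskolin. EC50 came from nonlinear least-squares fitting, duplicate experiments in quadruplet.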

A further experiment deals with Melanocortin receptor 4 (Mus musculus, UniProt P56450). Briefly: In vitro activation of mouse recombinant Melanocortin-4 receptor. The method in brief:
as §1

Experiment [1] has as its target T1, Melanocortin receptor 3 (Mus musculus, UniProt P33033). Briefly: In vitro activation of mouse recombinant Melanocortin-3 receptor. The procedure, abridged:
as §1

The target in experiment [2] is Melanocyte-stimulating hormone receptor (Mus musculus, UniProt Q01727). Briefly: In vitro activation of mouse recombinant Melanocortin-1 receptor. The procedure, abridged: as §1
Melanocyte-stimulating hormone receptor, sequence (Q01727 whole entry): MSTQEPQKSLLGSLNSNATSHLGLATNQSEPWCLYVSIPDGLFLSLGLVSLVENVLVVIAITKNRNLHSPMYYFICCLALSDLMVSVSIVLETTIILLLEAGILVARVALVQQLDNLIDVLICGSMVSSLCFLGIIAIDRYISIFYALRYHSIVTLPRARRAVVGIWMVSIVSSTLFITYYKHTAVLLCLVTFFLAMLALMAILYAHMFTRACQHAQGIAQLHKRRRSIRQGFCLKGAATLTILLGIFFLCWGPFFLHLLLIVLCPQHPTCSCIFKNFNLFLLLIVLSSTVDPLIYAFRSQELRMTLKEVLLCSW
The target in experiment [3] is T1, Melanocortin receptor 3. Briefly: Agonist activity of compound in mouse Melanocortin-3 receptor (mMC3R); Slight agonist. The format is functional. The method in brief:
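HEK-293 cells stably expressing the mouse receptor (calcium phosphate transfection, G418 1 mg/mL selection) were transfected with a CRE/β-galactosidase reporter. At 48 h they were stimulated for 6 h with peptide (10^-4–10^-12 M) or forskolin (10^-4 M) in DMEM with 0.1 mg/mL BSA and 0.1 mM IBMX. Lysates were read with ONPG at 37 °C (OD405), normalized to protein (OD595) and forskolin. EC50 came from nonlinear least-squares fitting, duplicate experiments in quadruplet.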

Melanocortin receptor 4, sequence (P56450 whole entry): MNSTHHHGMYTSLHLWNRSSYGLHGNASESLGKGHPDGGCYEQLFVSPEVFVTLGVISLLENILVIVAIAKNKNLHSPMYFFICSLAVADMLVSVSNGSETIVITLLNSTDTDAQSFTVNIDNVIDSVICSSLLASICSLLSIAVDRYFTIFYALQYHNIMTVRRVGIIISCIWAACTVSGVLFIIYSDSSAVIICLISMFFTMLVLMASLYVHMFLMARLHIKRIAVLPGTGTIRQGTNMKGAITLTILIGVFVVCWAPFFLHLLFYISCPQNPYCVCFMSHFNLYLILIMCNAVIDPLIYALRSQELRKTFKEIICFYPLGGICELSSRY
T1 sequence (P33033 whole entry): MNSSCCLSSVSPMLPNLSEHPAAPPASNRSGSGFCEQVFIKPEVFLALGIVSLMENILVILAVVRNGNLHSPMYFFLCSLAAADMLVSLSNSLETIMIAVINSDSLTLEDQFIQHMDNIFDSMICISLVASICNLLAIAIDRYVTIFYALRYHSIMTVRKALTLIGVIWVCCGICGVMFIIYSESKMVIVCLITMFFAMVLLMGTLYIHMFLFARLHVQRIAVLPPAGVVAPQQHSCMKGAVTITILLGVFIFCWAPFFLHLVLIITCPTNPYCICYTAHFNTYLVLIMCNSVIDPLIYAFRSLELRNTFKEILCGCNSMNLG
Melanocortin receptor 5, sequence (P41149 whole entry): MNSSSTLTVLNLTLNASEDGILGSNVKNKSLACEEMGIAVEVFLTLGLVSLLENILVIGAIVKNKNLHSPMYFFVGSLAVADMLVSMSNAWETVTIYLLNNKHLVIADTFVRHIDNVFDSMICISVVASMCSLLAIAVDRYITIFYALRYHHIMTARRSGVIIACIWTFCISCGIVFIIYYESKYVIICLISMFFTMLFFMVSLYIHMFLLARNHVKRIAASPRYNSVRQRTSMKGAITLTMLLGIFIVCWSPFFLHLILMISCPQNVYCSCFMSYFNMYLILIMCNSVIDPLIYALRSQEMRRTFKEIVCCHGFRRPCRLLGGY

For orientation: EC50 means the concentration needed to bring the measured effect to its halfway point. With `CC(=O)N[C@@H](Cc1ccncc1)C(=O)N[C@H](Cc1ccccc1)C(=O)N[C@@H](CCCN=C(N)N)C(=O)N[C@@H](Cc1c[nH]c2ccccc12)C(N)=O`, the EC50 at Melanocortin receptor 5 amounted to 92.5 nM; at Melanocortin receptor 4, 128 nM; at Melanocortin receptor 3 [1], 2270 nM; in experiment [2], 176 nM.

For `CC(=O)N[C@@H](Cc1cccnc1)C(=O)N[C@H](Cc1ccccc1)C(=O)N[C@@H](CCCN=C(N)N)C(=O)N[C@@H](Cc1c[nH]c2ccccc12)C(N)=O`, the concentration giving a half-maximal response (EC50) on Melanocortin receptor 5 was 400 nM; at Melanocortin receptor 4, 887 nM; on Melanocortin receptor 3 [3], “Partial agonist”; in experiment [2] it was 1150 nM.

`CC(=O)N[C@@H](Cc1ccccc1)C(=O)N[C@H](Cc1ccccc1)C(=O)N[C@@H](CCCNC(=N)N)C(=O)N[C@@H](Cc1c[nH]c2ccccc12)C(N)=O`: the half-maximal effective concentration (EC50) amounted to 143 nM on Melanocortin receptor 5, 70.6 nM at Melanocortin receptor 4, 11900 nM on Melanocortin receptor 3 [1] and 503 nM in experiment [2].

Regarding `CC(=O)N[C@H](Cc1ccc2ccccc2c1)C(=O)N[C@H](Cc1ccccc1)C(=O)N[C@@H](CCCNC(=N)N)C(=O)N[C@@H](Cc1c[nH]c2ccccc12)C(N)=O`, the concentration giving a half-maximal response (EC50) at Melanocortin receptor 5 was 2240 nM; on Melanocortin receptor 4, 1500 nM; at Melanocortin receptor 3 [1], greater than 100000 nM; in experiment [2] it was 7100 nM.

With `CC(=O)N[C@H](Cc1ccccc1)C(=O)N[C@H](Cc1ccccc1)C(=O)N[C@@H](CCCNC(=N)N)C(=O)N[C@@H](Cc1c[nH]c2ccccc12)C(N)=O`, the EC50 was 2980 nM on Melanocortin receptor 5, 2170 nM at Melanocortin receptor 4, greater than 100000 nM at Melanocortin receptor 3 [1] and 11500 nM in experiment [2].

On to `CC(=O)N[C@@H](C)C(=O)N[C@H](Cc1ccccc1)C(=O)N[C@@H](CCCN=C(N)N)C(=O)N[C@@H](Cc1c[nH]c2ccccc12)C(N)=O`, for which the EC50 on Melanocortin receptor 5 was 300 nM; at Melanocortin receptor 4, 1000 nM; at Melanocortin receptor 3 [1], 9000 nM; in experiment [2], 1800 nM.

Consider `CC(=O)N[C@@H](Cc1csc2ccccc12)C(=O)N[C@H](Cc1ccccc1)C(=O)N[C@@H](CCCN=C(N)N)C(=O)N[C@@H](Cc1c[nH]c2ccccc12)C(N)=O`, for which the EC50 on Melanocortin receptor 5 amounted to 381 nM; at Melanocortin receptor 4, 211 nM; on Melanocortin receptor 3 [1] it was 19800 nM; in experiment [2], 4400 nM.

For the molecule `CC(=O)N[C@H](Cc1c[nH]c2ccccc12)C(=O)N[C@H](Cc1ccccc1)C(=O)N[C@@H](CCCNC(=N)N)C(=O)N[C@@H](Cc1c[nH]c2ccccc12)C(N)=O`, the concentration for a half-maximal effect (EC50) at Melanocortin receptor 5 is 1260 nM; on Melanocortin receptor 4 it was 6200 nM; on Melanocortin receptor 3 [1], greater than 100000 nM; in experiment [2], 6600 nM.

As for `CC(=O)N[C@@H](Cc1c[nH]c2ccccc12)C(=O)N[C@H](Cc1ccccc1)C(=O)N[C@@H](CCCN=C(N)N)C(=O)N[C@@H](Cc1c[nH]c2ccccc12)C(N)=O`, the EC50 on Melanocortin receptor 5 was determined as 507 nM; at Melanocortin receptor 4, 528 nM; at Melanocortin receptor 3 [1] it was 10300 nM; in experiment [2] it was 5400 nM.

Turning to `CC(=O)N[C@@H](Cc1ccc2ccccc2c1)C(=O)N[C@H](Cc1ccccc1)C(=O)N[C@@H](CCCN=C(N)N)C(=O)N[C@@H](Cc1c[nH]c2ccccc12)C(N)=O`, the EC50 at Melanocortin receptor 5 was 606 nM; on Melanocortin receptor 4, 2900 nM; at Melanocortin receptor 3 [1] it was 14700 nM; in experiment [2], 9500 nM.

For `CC(=O)N[C@H](Cc1cnc[nH]1)C(=O)N[C@H](Cc1ccccc1)C(=O)N[C@@H](CCCNC(=N)N)C(=O)N[C@@H](Cc1c[nH]c2ccccc12)C(N)=O`, the EC50 on Melanocortin receptor 5 was determined as 138 nM; at Melanocortin receptor 4, 506 nM.

On to `CC(=O)NC1(C(=O)N[C@H](Cc2ccccc2)C(=O)N[C@@H](CCCNC(=N)N)C(=O)N[C@@H](Cc2c[nH]c3ccccc23)C(N)=O)CCc2ccccc2C1` (stereo partly specified), for which the values for the concentration giving a half-maximal response (EC50) (on Melanocortin receptor 5; on Melanocortin receptor 4; in experiment [2]) were 2400 nM, 714 nM and 7730 nM, respectively.

On to `CC(=O)N1CCC[C@H]1C(=O)N[C@H](Cc1ccccc1)C(=O)N[C@@H](CCCN=C(N)N)C(=O)N[C@@H](Cc1c[nH]c2ccccc12)C(N)=O` (Ac-P[dF]RW-NH2), for which the EC50 came out at 684 nM on Melanocortin receptor 5, 1500 nM at Melanocortin receptor 4, 15000 nM on Melanocortin receptor 3 [1] and 4250 nM in experiment [2].

With `CC(=O)N[C@@H](Cc1cccs1)C(=O)N[C@H](Cc1ccccc1)C(=O)N[C@@H](CCCNC(=N)N)C(=O)N[C@@H](Cc1c[nH]c2ccccc12)C(N)=O` (Ac-[2Thi][dF]RW-NH2), the 50% effective concentration (EC50) on Melanocortin receptor 5 was found to be 40.5 nM; on Melanocortin receptor 4, 91.2 nM; on Melanocortin receptor 3 [1], 2950 nM; in experiment [2] it was 203 nM.

For the molecule `CC(=O)N1Cc2ccccc2C[C@H]1C(=O)N[C@H](Cc1ccccc1)C(=O)N[C@@H](CCCNC(=N)N)C(=O)N[C@@H](Cc1c[nH]c2ccccc12)C(N)=O` (Ac-[Tic][dF]RW-NH2), the half-maximal effective concentration (EC50) came to 369 nM at Melanocortin receptor 5, 2900 nM on Melanocortin receptor 4, 11800 nM on Melanocortin receptor 3 [1] and 2600 nM in experiment [2].

For `CC(=O)N1Cc2ccccc2C[C@@H]1C(=O)N[C@H](Cc1ccccc1)C(=O)N[C@@H](CCCN=C(N)N)C(=O)N[C@@H](Cc1c[nH]c2ccccc12)C(N)=O` (Ac-[dTic][dF]RW-NH2), the EC50 on Melanocortin receptor 5 was 12000 nM; at Melanocortin receptor 4, 11700 nM; on Melanocortin receptor 3 [1], greater than 100000 nM; in experiment [2], 11300 nM.
